The source of these data is ChEMBL document CHEMBL1151856, “Novel, potent, and radio-iodinatable somatostatin receptor 1 (sst1) selective analogues” (J Med Chem, 2009).

Assay [1] deals with Somatostatin receptor type 5 (Homo sapiens, UniProt P35346). Put plainly: Displacement of [125I]LTT-SRIF-28 from human sst5 receptor by autoradiography. In a few lines: (§1)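 Competition autoradiography on 20-μm cryostat sections of membrane pellets from cells expressing each cloned receptor. Buffer was 170 mM Tris-HCl pH 8.2 with 1% BSA, bacitracin and 10 mM MgCl2. Cold washes, 1-week film exposure, image quantification against isotope standards, IC50 derived.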
For orientation: Loss of bound radioactivity is the signal in a displacement assay; it reports binding, not function.

Assay [2] deals with T1, Somatostatin receptor type 1 (Homo sapiens, UniProt P30872). The experiment in a line: Displacement of [125I]LTT-SRIF-28 from human sst1 receptor by autoradiography. In a few lines: as §1
Assay [3] addresses Somatostatin receptor type 3 (Homo sapiens, UniProt P32745). The experiment in a line: Displacement of [125I]LTT-SRIF-28 from human sst3 receptor by autoradiography. The method, boiled down:
as §1

In assay [4] the target is Somatostatin receptor type 2 (Homo sapiens, UniProt P30874). The experiment in a line: Displacement of [125I]LTT-SRIF-28 from human sst2 receptor by autoradiography. In a few lines:
as §1

Assay [5] has as its target Somatostatin receptor type 4 (Homo sapiens, UniProt P31391). The experiment in a line: Displacement of [125I]LTT-SRIF-28 from human sst4 receptor by autoradiography.
For assay [6], the target named is T1, Somatostatin receptor type 1. Put plainly: Agonist activity at human sst1 receptor expressed in Chinese hamster CCL39 cells by luciferase reporter gene assay relative to somatostatin-14. In kind it is functional, cell-based. A general note: In a reporter assay the amount or activity of a reporter protein is the signal.

The IC50 is the concentration at which inhibition is half-maximal. Low readings indicate inhibition by little substance, high ones a need for much substance. Broadly, the EC50 is the concentration giving half of the maximal effect. Low values mean an effect from little substance, high ones a need for much substance.

The source made the active and inactive calls. The rule behind the calls is not given here. Positions of bridges follow the written chain, without caps; N, C: chain ends. Non-standard residues stand in square brackets, D forms with d. Residues, ends and D or L forms follow the SMILES beside them. Phe(4-CH2NHiPr) = CC(C)NCc1ccc(C[C@H](N)C(=O)O)cc1 A value given as a limit tells only on which side of the number the result lay.

Somatostatin receptor type 3, sequence (P32745 whole entry): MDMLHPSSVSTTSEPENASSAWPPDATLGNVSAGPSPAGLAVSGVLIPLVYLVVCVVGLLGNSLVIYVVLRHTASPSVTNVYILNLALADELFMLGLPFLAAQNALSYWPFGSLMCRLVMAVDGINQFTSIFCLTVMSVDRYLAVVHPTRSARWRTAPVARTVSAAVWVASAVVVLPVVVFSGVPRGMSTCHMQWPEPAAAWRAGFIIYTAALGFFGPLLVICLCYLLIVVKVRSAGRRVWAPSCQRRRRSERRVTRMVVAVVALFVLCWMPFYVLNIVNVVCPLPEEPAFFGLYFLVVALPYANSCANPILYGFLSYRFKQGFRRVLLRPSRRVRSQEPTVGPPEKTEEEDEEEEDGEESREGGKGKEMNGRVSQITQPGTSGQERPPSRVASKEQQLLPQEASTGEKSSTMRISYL
T1 sequence (P30872 whole entry): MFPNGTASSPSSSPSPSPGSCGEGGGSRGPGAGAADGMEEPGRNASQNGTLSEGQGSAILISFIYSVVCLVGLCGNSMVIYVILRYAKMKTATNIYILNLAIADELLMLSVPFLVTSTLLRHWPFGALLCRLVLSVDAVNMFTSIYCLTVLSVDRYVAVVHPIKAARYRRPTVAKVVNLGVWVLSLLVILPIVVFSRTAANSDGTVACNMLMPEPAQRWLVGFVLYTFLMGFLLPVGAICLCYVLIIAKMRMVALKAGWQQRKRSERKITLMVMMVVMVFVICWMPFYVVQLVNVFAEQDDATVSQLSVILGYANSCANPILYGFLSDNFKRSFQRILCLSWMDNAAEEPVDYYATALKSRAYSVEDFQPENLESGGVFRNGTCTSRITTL
Somatostatin receptor type 2, sequence (P30874 whole entry): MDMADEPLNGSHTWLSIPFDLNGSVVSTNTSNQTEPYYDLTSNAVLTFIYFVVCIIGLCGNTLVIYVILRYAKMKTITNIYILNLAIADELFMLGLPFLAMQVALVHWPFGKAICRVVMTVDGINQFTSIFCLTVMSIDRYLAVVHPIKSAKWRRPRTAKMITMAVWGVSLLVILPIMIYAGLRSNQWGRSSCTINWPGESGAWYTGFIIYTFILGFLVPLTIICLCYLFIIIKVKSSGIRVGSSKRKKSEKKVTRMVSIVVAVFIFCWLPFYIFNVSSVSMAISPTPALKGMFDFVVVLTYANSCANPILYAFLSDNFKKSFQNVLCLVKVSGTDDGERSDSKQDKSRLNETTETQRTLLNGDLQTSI
Somatostatin receptor type 5, sequence (P35346 whole entry): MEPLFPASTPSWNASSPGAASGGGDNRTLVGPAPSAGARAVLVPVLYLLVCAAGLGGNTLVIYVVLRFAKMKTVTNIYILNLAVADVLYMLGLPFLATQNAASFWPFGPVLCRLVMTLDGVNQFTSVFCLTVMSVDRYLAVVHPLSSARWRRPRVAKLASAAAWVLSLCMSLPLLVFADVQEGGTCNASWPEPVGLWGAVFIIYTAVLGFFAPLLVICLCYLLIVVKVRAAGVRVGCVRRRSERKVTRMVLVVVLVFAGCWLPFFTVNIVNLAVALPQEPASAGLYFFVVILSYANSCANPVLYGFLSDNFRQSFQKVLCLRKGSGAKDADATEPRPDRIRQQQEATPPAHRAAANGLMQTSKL
Somatostatin receptor type 4, sequence (P31391 whole entry): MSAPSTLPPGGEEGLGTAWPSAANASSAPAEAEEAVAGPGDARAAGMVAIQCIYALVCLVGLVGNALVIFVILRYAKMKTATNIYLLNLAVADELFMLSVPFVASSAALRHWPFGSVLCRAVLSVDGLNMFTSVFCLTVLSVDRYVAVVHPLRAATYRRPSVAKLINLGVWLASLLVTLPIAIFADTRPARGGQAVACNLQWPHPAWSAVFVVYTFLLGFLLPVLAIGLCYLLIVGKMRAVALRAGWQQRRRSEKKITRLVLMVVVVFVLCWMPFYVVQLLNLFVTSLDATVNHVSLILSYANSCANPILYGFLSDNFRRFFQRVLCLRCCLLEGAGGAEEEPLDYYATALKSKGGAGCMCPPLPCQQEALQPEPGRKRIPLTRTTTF

Regarding `CC(C)NCc1ccc(C[C@@H]2NC(=O)[C@@H](Cc3c[nH]c4ccccc34)NC(=O)[C@H](Cc3ccccc3)NC(=O)[C@@H](NC(=O)[C@H](N)Cc3ccccc3)CSSC[C@@H](C(=O)N[C@H](C(N)=O)[C@@H](C)O)NC(=O)[C@H](Cc3ccccc3)NC2=O)cc1` (H-[dF]CF[dW][Phe(4-CH2NHiPr)]FCT-NH2; disulfide 2-7), the IC50 was over 1000 nM in assay [1], 14 nM in assay [2], 72 nM in assay [3] and over 1000 nM in assay [4].
`CC(C)NCc1ccc(C[C@@H]2NC(=O)[C@@H](Cc3c[nH]c4ccccc34)NC(=O)[C@H](Cc3ccccc3)NC(=O)[C@H](Cc3ccccc3)NC(=O)[C@@H](N)CSSC[C@@H](C(=O)O)NC(=O)[C@H](Cc3ccccc3)NC(=O)[C@H]([C@@H](C)O)NC2=O)cc1` (H-CFF[dW][Phe(4-CH2NHiPr)]TFC-OH; disulfide 1-8): the IC50 in assay [1], in assay [2], in assay [5], in assay [3] and in assay [4] was over 1000 nM throughout.
For the compound `CC(C)NCc1ccc(C[C@@H]2NC(=O)[C@@H](N(C)C(=O)c3ccc4ccccc4c3)NC(=O)[C@H](Cc3ccccc3)NC(=O)[C@@H](N)CSSC[C@@H](C(N)=O)NC(=O)[C@H](Cc3ccc(O)cc3)NC2=O)cc1`, the IC50 is over 1000 nM in assay [1], 4.7 nM in assay [2], 252 nM in assay [3] and over 1000 nM in assay [4]. Also, the outcome in assay [6] was Active.
On to `CC(C)NCc1ccc(C[C@@H]2NC(=O)[C@@H](Cc3c[nH]c4ccccc34)NC(=O)[C@H](Cc3ccccc3)NC(=O)[C@@H](NC(=O)[C@@H](N)Cc3ccc(O)cc3)CSSC[C@@H](C(=O)N[C@H](C(N)=O)[C@@H](C)O)NC(=O)[C@H](Cc3ccccc3)NC(=O)[C@H]([C@@H](C)O)NC2=O)cc1` (H-YCF[dW][Phe(4-CH2NHiPr)]TFCT-NH2; disulfide 2-8), for which the IC50 in assay [1] was over 1000 nM; in assay [2], 150 nM; in assay [5], over 1000 nM; in assay [3] it was 60 nM; in assay [4] it was over 1000 nM.
Regarding `CC(C)NCc1ccc(C[C@@H]2NC(=O)[C@H](N(C)C(=O)c3ccc4ccccc4c3)NC(=O)[C@H](Cc3ccccc3)NC(=O)[C@@H](N)CSSC[C@@H](C(N)=O)NC(=O)[C@H](Cc3ccc(O)cc3)NC2=O)cc1`, the IC50 in assay [1] is over 1000 nM; in assay [2] it was 530 nM; in assay [5], over 1000 nM; in assay [3] it was over 1000 nM; in assay [4] it was over 1000 nM.
As for `CC(C)NCc1ccc(C[C@@H]2NC(=O)[C@H](N(C)C(=O)c3ccc4ccccc4c3)NC(=O)[C@H](Cc3ccccc3)NC(=O)[C@@H](N)CSSC[C@@H](C(=O)N[C@H](C(N)=O)[C@@H](C)O)NC(=O)[C@H](Cc3ccccc3)NC2=O)cc1`, the IC50 in assay [1] is over 1000 nM; in assay [2], 37 nM; in assay [3] it was 253 nM; in assay [4], over 1000 nM.
Consider `CC(C)NCc1ccc(C[C@@H]2NC(=O)[C@@H](Cc3c[nH]c4ccccc34)NC(=O)[C@H](Cc3ccccc3)NC(=O)[C@@H](N)CSSC[C@@H](C(=O)N[C@H](C(N)=O)[C@@H](C)O)NC(=O)[C@H](Cc3ccccc3)NC2=O)cc1` (H-CF[dW][Phe(4-CH2NHiPr)]FCT-NH2; disulfide 1-6), for which the IC50 in assay [1] is over 1000 nM; in assay [2], 108 nM; in assay [3], over 1000 nM; in assay [4] it was over 1000 nM.
As to `CC(C)NCc1ccc(C[C@@H]2NC(=O)[C@@H](N(C)C(=O)c3ccc4ccccc4c3)NC(=O)[C@H](Cc3ccccc3)NC(=O)[C@H](NC(=O)[C@@H](N)Cc3ccc(O)cc3)CSSC[C@@H](C(=O)N[C@@H](Cc3ccc4ccccc4c3)C(N)=O)NC(=O)[C@H](Cc3ccccc3)NC2=O)cc1`, the IC50 in assay [1] was over 1000 nM; in assay [2], 8.2 nM; in assay [5] it was 270 nM; in assay [3], 410 nM; in assay [4], over 1000 nM. The outcome in assay [6] was Active.
As to `CC(C)NCc1ccc(C[C@@H]2NC(=O)[C@H](N(C)C(=O)c3ccc4ccccc4c3)NC(=O)[C@H](Cc3ccccc3)NC(=O)[C@H](NC(=O)[C@@H](N)Cc3ccc(O)cc3)CSSC[C@@H](C(=O)N[C@@H](Cc3ccc4ccccc4c3)C(N)=O)NC(=O)[C@H](Cc3ccccc3)NC2=O)cc1`, the IC50 in assay [1] was over 1000 nM; in assay [2] it was 189 nM; in assay [5], over 1000 nM; in assay [3], 463 nM; in assay [4] it was over 1000 nM.
For the compound `CC(C)NCc1ccc(C[C@@H]2NC(=O)[C@@H](N(C)C(=O)c3ccc4ccccc4c3)NC(=O)[C@H](Cc3ccccc3)NC(=O)[C@H](N)CSSC[C@@H](C(=O)N[C@@H](Cc3ccc4ccccc4c3)C(N)=O)NC(=O)[C@H](Cc3ccccc3)NC2=O)cc1` (single isomer, unassigned), the outcome in assay [6] was Active.
`CC(C)NCc1ccc(C[C@@H]2NC(=O)[C@@H](N(C)C(=O)c3ccc4ccccc4c3)NC(=O)[C@H](Cc3ccccc3)NC(=O)[C@@H](NC(=O)[C@H](N)Cc3ccc(O)cc3)CSSC[C@@H](C(=O)N[C@H](C(N)=O)[C@@H](C)O)NC(=O)[C@H](Cc3ccccc3)NC2=O)cc1`: the IC50 in assay [1] is over 1000 nM; in assay [5], 27 nM; in assay [3] it was 158 nM; in assay [4] it was over 1000 nM.
Compound `C[C@@H](O)[C@H](NC(=O)[C@@H]1CSSC[C@H](NC(=O)[C@H](N)Cc2ccccc2)C(=O)N[C@@H](Cc2ccccc2)C(=O)N[C@H](Cc2c[nH]c3ccccc23)C(=O)N[C@@H](CCCCN)C(=O)N[C@@H]([C@@H](C)O)C(=O)N1)C(N)=O` registered an IC50 in assay [2] of over 1000 nM.
In the case of `CC(C)NCc1ccc(C[C@@H]2NC(=O)[C@@H](Cc3c[nH]c4ccccc34)NC(=O)[C@H](Cc3ccccc3)NC(=O)[C@H](Cc3ccccc3)NC(=O)[C@H](CCCCN)NC(=O)[C@@H](NC(=O)[C@@H](N)Cc3ccc(O)cc3)CSSC[C@@H](C(=O)O)NC(=O)[C@H](CO)NC(=O)[C@H]([C@@H](C)O)NC(=O)[C@H](Cc3ccccc3)NC(=O)[C@H]([C@@H](C)O)NC2=O)cc1` (H-YCKFF[dW][Phe(4-CH2NHiPr)]TFTSC-OH; disulfide 2-12), the outcome in assay [6] was Active. Besides, the IC50 in assay [5], in assay [3] and in assay [4] was over 1000 nM in each case.
For the compound `CC(C)NCc1ccc(C[C@@H]2NC(=O)[C@@H](N(C)C(=O)c3ccc4ccccc4c3)NC(=O)[C@H](Cc3ccccc3)NC(=O)[C@H](Cc3ccccc3)NC(=O)[C@H](CCCCN)NC(=O)[C@@H](N)CSSC[C@@H](C(=O)O)NC(=O)[C@H](CO)NC(=O)[C@H]([C@@H](C)O)NC(=O)[C@H](Cc3ccc(O)cc3)NC(=O)[C@H]([C@@H](C)O)NC2=O)cc1`, the 50% inhibitory concentration (IC50) in assay [1] is over 1000 nM; in assay [2] it was 3.3 nM; in assay [5], 562 nM; in assay [3], over 1000 nM; in assay [4], over 1000 nM.
Consider `CC(C)NCc1ccc(C[C@@H]2NC(=O)[C@H](N(C)C(=O)c3ccc4ccccc4c3)NC(=O)[C@H](Cc3ccccc3)NC(=O)[C@@H](NC(=O)[C@H](N)Cc3ccc(O)cc3)CSSC[C@@H](C(=O)N[C@H](C(N)=O)[C@@H](C)O)NC(=O)[C@H](Cc3ccccc3)NC2=O)cc1`, for which the IC50 in assay [1], in assay [5], in assay [3] and in assay [4] was over 1000 nM each time.
Regarding `CC(C)NCc1ccc(C[C@@H]2NC(=O)[C@@H](Cc3c[nH]c4ccccc34)NC(=O)[C@H](Cc3ccccc3)NC(=O)[C@H](Cc3ccccc3)NC(=O)[C@H](CCCCN)NC(=O)[C@@H](N)CSSC[C@@H](C(=O)O)NC(=O)[C@H](CO)NC(=O)[C@H]([C@@H](C)O)NC(=O)[C@H](Cc3ccc(O)c([125I])c3)NC(=O)[C@H]([C@@H](C)O)NC2=O)cc1`, in assay [2], the IC50 worked out at 3.6 nM.
Consider `CC(C)NCc1ccc(C[C@@H]2NC(=O)[C@@H](Cc3c[nH]c4ccccc34)NC(=O)[C@H](Cc3ccccc3)NC(=O)[C@H](Cc3ccccc3)NC(=O)[C@H](CCCCN)NC(=O)[C@@H](N)CSSC[C@@H](C(=O)O)NC(=O)[C@H](Cc3ccccc3)NC(=O)[C@H]([C@@H](C)O)NC2=O)cc1` (H-CKFF[dW][Phe(4-CH2NHiPr)]TFC-OH; disulfide 1-9), for which the IC50 is over 1000 nM in assay [1]; 189 nM in assay [2]; 932 nM in assay [5]; 789 nM in assay [3]; over 1000 nM in assay [4].
`CC(C)NCc1ccc(C[C@@H]2NC(=O)[C@@H](Cc3c[nH]c4ccccc34)NC(=O)[C@H](Cc3ccccc3)NC(=O)[C@H](Cc3ccccc3)NC(=O)[C@H](CCCCN)NC(=O)[C@@H](N)CSSC[C@@H](C(=O)O)NC(=O)[C@H](CO)NC(=O)[C@H]([C@@H](C)O)NC(=O)[C@H](Cc3ccccc3)NC(=O)[C@H]([C@@H](C)O)NC2=O)cc1` (H-CKFF[dW][Phe(4-CH2NHiPr)]TFTSC-OH; disulfide 1-11): the IC50 was over 1000 nM in assay [1]; 31 nM in assay [2]; over 1000 nM in assay [5]; 150 nM in assay [3]; over 1000 nM in assay [4].
`CC(C)NCc1ccc(C[C@@H]2NC(=O)[C@@H](N(C)C(=O)c3ccc4ccccc4c3)NC(=O)[C@H](Cc3ccccc3)NC(=O)[C@@H](N)CSSC[C@@H](C(=O)N[C@H](C(N)=O)[C@@H](C)O)NC(=O)[C@H](Cc3ccccc3)NC2=O)cc1`: the IC50 is over 1000 nM in assay [1]; 1 nM in assay [2]; 95 nM in assay [5]; 681 nM in assay [3]; over 1000 nM in assay [4]. Also, the outcome in assay [6] was Active. Also, in assay [6], a half-maximal effect (EC50) was put at 3.9 nM.
